Data taken from PubChem BioAssay AID1885 (Broad Institute, 2009).
About 4,400 (1.5%) of roughly 300,000 compounds were called active. Shown is part of a subset that was picked to be rich in actives. Unmarked numbers belong to inactive results.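 The calls were made as follows: active = mean inhibition across valid replicates above about 55% (limit read from the data); inconclusive = mean below that limit but half or more replicates reach it; inactive = mean below it, under half of replicates reach it.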

Experiment: Trypanosoma cruzi replication blockers in host cells – luminescence, NIH3T3 host cells, primary screen (AID 1885);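 also: signal also drops with host cell toxicity which is not excluded here; 0% = plate median of DMSO wells and 100% = zero luminescence signal; higher percent means less beta-gal luminescence so fewer parasites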
Conditions: T. cruzi beta-gal in NIH3T3, luminescence, 90 h; hits give high values; concentration not given here
How it was run: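 Incubation – ≥90 h infection period, 3 h prior cell attachment · System – NIH/3T3 fibroblasts plus reporter T. cruzi · Doses – compound pinned at 50 nL/well, DMSO · Read-out basis – percent inhibition of parasite-derived β-gal signal · Signal – luminescent β-galactosidase signal after 60 min lysis · Also added – 5000 T. cruzi trypomastigotes/well · Medium – Low-serum DMEM with 2% FBS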

| SMILES | inhibition |
| --- | --- |
| CCCCN(C)CCCNC(=O)c1cc(-c2cccs2)nc2ccccc12 | 63.8% (active) |
| CCN(CC(=O)Nc1c(F)cccc1F)C(=O)c1ccc(-c2ccccc2)cc1 | -22.3% |
| COc1ccccc1C1=Nc2cccc3cccc(c23)N1 | 55% (active) |
| O=C(Nc1ccccc1Cl)N1CCN(c2ccc3nncn3n2)CC1 | -2.95% |
| Fc1ccccc1COc1cccc2cccnc12 | -0.777% |
| Cc1ccc(OCCCCN2CCCCC2)c(Br)c1 | 54.8% (active) |
| COc1ccccc1C(=O)Nc1ccc(Nc2ccccc2)cc1 | -9% |
| COc1ccc(S(=O)(=O)N2CCOC23CCN(S(=O)(=O)c2ccc([N+](=O)[O-])cc2)CC3)cc1 | 61.5% (active) |
| Cc1cc(C(=O)CCl)c(C)n1CC1COc2ccccc2O1 (stereo unspecified) | 60.4% (active) |
| CCC1CCC/C1=N\NC(=O)c1ccc(Cl)cc1 (stereo unspecified) | -10.7% |
| CCN(CC)c1ccc(S(=O)(=O)N2CCOCC2)cc1NC(=O)CSc1cccc[n+]1[O-] | 5.13% |
| CC1=NCCN1S(=O)(=O)c1cccc([N+](=O)[O-])c1 | 7.48% |
| Cc1ccc(C2CC(c3cccc(C)c3)n3nc(N)nc3N2)cc1 (stereo unspecified) | 36.3% |
| CCc1ccc(Oc2nc([N+](=O)[O-])nn2C)cc1 | 66.5% (active) |
| FC(F)(F)c1cccc(-c2nc(COc3ccc(Cl)cc3Cl)no2)c1 | 1.05% |
| Brc1ccc(-c2csc(N/N=C/c3ccc4c(c3)OCO4)n2)cc1 | 31.5% |
| Cc1ccc(CN(Cc2cccnc2)C(=S)Nc2cc(Cl)ccc2C)cc1 | 77.2% (active) |
| NC(N)=Nc1nc(-c2ccccc2)c2cc(Cl)ccc2n1 | 65.4% (active) |
| CCn1c(-c2cc(OC)ccc2OC)csc1=Nc1c(C)n(C)n(-c2ccccc2)c1=O | 13.7% |
| Cc1csc(=O)n1CC(=O)OCC(=O)N(CC(C)C)c1c(N)n(Cc2ccccc2)c(=O)[nH]c1=O | -7.8% |
| CN(C1CCS(=O)(=O)C1)S(=O)(=O)c1ccc2ccccc2c1 (stereo unspecified) | -3.79% |
| COc1cccc(CNC(=O)CCC2CCCN(Cc3ccc(OC(F)F)cc3)C2)c1 (stereo unspecified) | 49.4% |
| O=C(Nc1ccccc1C(=O)Nc1ccncc1)c1ccc([N+](=O)[O-])cc1 | 31.4% |

| SMILES | inhibition |
| --- | --- |
| Cc1ccc(NC(=O)c2c(NC(=O)CCC(=O)O)sc3c2CCCCC3)cc1 | -8.68% |
| CN1CCN(/N=C/c2ccc(C#N)cc2)CC1 | 48.6% |
| NC(N)=N/N=C/c1ccc(Cl)c([N+](=O)[O-])c1 | 60.6% (active) |
| COc1cc(CN2CCCC(C(=O)c3ccc(SC)cc3)C2)cc(Cl)c1O (stereo unspecified) | 24.2% |
| CCOC(=O)COc1ccc([N+](=O)[O-])cc1 | -3.58% |
| CCNC(=O)COc1cc(C)c(Br)c(C)c1 | 8.23% |
| Cc1ccccc1Nc1nc(-c2cccnc2)cs1 | 20.2% |
| COc1ccc(CN2CC[C@H]3C=CC[C@@H](C(=O)N4CCOCC4)[C@H]3C2=O)cc1OC | 0.915% |
| C=CCOc1ccc(/C=C/C(=O)OCC(=O)NCC2CCCO2)cc1 (stereo unspecified) | -9.89% |
| Cc1cc(Nc2ccc(Br)cc2)nc2ccccc12 | 32.6% |
| COCCCNC(NC(=O)c1ccc(OC)cc1)C(Cl)(Cl)Cl (stereo unspecified) | -20.9% |
| CCOC(=O)C1=C(C)Nc2sc(C(=O)c3ccc(Br)cc3)c(N)c2C1c1ccc(C(=O)OC)cc1 (stereo unspecified) | 76.1% (active) |
| COc1ccc(C2=NN(C(=O)c3cccnc3)C(c3ccccc3)C2)cc1 (stereo unspecified) | 3.02% |
| COc1ccccc1CN(C)C(=O)c1cc2ccccc2o1 | 0.505% |
| COC(=O)c1c(-c2ccsc2)oc2ccc(-c3cc(OC)c(OC)c(OC)c3)cc12 | 34% |
| c1ccc(NCc2cccc3ccccc23)nc1 | 1.93% |
| Cc1cc(C)nc(N/N=C/c2ccc([N+](=O)[O-])o2)n1 | 26.9% |
| O=C(NCCN1CCOCC1)c1ccc(/C=C2\Sc3ccccc3N(Cc3ccc(F)cc3)C2=O)cc1 | 10.9% |
| CCOc1cc(C(=O)O)ccc1OCCOc1ccccc1 | 3.5% |
| CN(C)CCCN(C(=O)c1ccc(S(=O)(=O)N2CCCCCC2)cc1)c1nc2cc3c(cc2s1)OCCO3 | 65.3% (active) |
| CCC(C(=O)NCc1ccc(OC)cc1)n1nc(C)n2c(cc3occc32)c1=O (stereo unspecified) | -2.81% |
| COc1ccc(CNC(=O)C(=O)N2CCC3(CC2)OCCN3S(=O)(=O)c2ccc(C)cc2)cc1 | -4.09% |
| CC(Nc1nc(N2CCN(CCO)CC2)nc2ccccc12)c1ccccc1 (stereo unspecified) | -7.35% |
